{"data": "Assay results collected from several papers", "target": "SRSF protein kinase 3 (SRPK3, Homo sapiens, UniProt Q9UPE1)", "note": "Protocols differ between the studies behind these lines."}
{"SMILES": "Cn1c2c(Cl)c(Cl)ccc2c2cc[nH]c(=O)c21", "effect on": "thermal stability", "technique": "DSF", "tested at": "10 µM", "measurement": "ΔTm", "result": "0.2 °C"}
{"SMILES": "CN1CC(Oc2cnc(C#N)cc2-c2ccn3nc(NC(=O)C4CC4)cc3c2)C1", "effect on": "enzyme activity", "mode": "inhibitor", "tested at": "1 µM", "measurement": "inhibition", "result": "-3%"}
{"SMILES": "O=C(NS(=O)(=O)c1ccc(NCC2CCOCC2)c([N+](=O)[O-])c1)c1ccc(N2CCN(Cc3ccc(C(F)(F)F)cc3-c3ccc(Cl)cc3)CC2)cc1Oc1cnc2[nH]ccc2c1", "effect on": "cell-free assay", "technique": "competition with immobilised ligand", "tested at": "1 µM", "measurement": "remaining binding", "result": "100%"}
{"SMILES": "CC/C(=N\\NC(=O)NCc1cccc(O)c1)c1ccc(O)c(C)c1O", "effect on": "enzyme activity", "mode": "inhibitor", "tested at": "0.1 µM", "measurement": "inhibition", "result": "-2.9%"}
{"SMILES": "Cc1ccc(Nc2nccc(N(C)c3ccc4c(C)n(C)nc4c3)n2)cc1S(N)(=O)=O", "effect on": "enzyme activity", "mode": "inhibitor", "tested at": "10 µM", "measurement": "inhibition", "result": "3%"}
{"SMILES": "CC1=C(C#N)[C@@H](c2ccc3[nH]nc(C)c3c2)C(C#N)=C(c2ccc(Cl)cc2)N1", "effect on": "cell-free assay", "technique": "competition with immobilised ligand", "tested at": "1 µM", "measurement": "remaining binding", "result": "100%"}
{"SMILES": "CC(C)(C)c1nc(-c2cccc(NS(=O)(=O)c3c(F)cccc3F)c2F)c(-c2ccnc(N)n2)s1", "effect on": "enzyme activity", "mode": "inhibitor", "technique": "radiometric", "tested at": "1 µM", "measurement": "remaining activity", "result": "105%"}
{"SMILES": "CCCS(=O)(=O)Nc1ccc(F)c(C(=O)c2c[nH]c3ncc(-c4ccc(Cl)cc4)cc23)c1F", "effect on": "enzyme activity", "mode": "inhibitor", "tested at": "1 µM", "measurement": "inhibition", "result": "< 10%"}
{"SMILES": "COc1cc(Cl)c(C(=O)N[C@@H](CN[C@H]2CC[C@@H](N)CC2)Cc2ccc(C#N)cc2)cc1-c1ccc(CN[C@H](C)c2ccc(C)cc2)o1", "effect on": "enzyme activity", "mode": "inhibitor", "tested at": "1 µM", "measurement": "remaining activity", "result": "96%"}
{"SMILES": "CNC(=O)c1cc(Oc2ccc(NC(=O)Nc3ccc(Cl)c(C(F)(F)F)c3)cc2)ccn1", "effect on": "enzyme activity", "mode": "inhibitor", "tested at": "10 µM", "measurement": "inhibition", "result": "60%"}
{"SMILES": "Cn1c2c(c3ccc(Cl)c(Cl)c31)C(C#N)C1(CCN(C(=O)OC(C)(C)C)CC1)NC2=O (racemic)", "effect on": "thermal stability", "technique": "DSF", "tested at": "10 µM", "measurement": "ΔTm", "result": "0 °C"}
{"SMILES": "CS(=O)(=O)NCC[C@H](NC(=O)c1cncc2c1cnn2-c1ccc(F)cc1)c1ccnc(S(C)(=O)=O)c1", "effect on": "cell-free assay", "technique": "competition with immobilised ligand", "tested at": "1 µM", "measurement": "remaining binding", "result": "100%"}
{"SMILES": "COc1cc2ncnc(Nc3ccc(Oc4ccccc4)cc3C)c2cc1OC", "effect on": "enzyme activity", "mode": "inhibitor", "tested at": "1 µM", "measurement": "inhibition", "result": "2%"}
{"SMILES": "Cn1c2c(Cl)c(Cl)ccc2c2cc(N)[nH]c(=O)c21", "effect on": "thermal stability", "technique": "DSF", "tested at": "10 µM", "measurement": "ΔTm", "result": "0.3 °C"}
{"SMILES": "Cc1cc(NC(=O)c2cccc(S(F)(F)(F)(F)F)c2)cc(-n2ccn3nc(-c4cccnc4)cc23)c1", "effect on": "cell-free assay", "technique": "competition with immobilised ligand", "tested at": "1 µM", "measurement": "remaining binding", "result": "100%"}
{"SMILES": "CCN(CC)CCNC(=O)c1c(C)[nH]c(/C=C2\\C(=O)Nc3ccc(F)cc32)c1C", "effect on": "enzyme activity", "mode": "inhibitor", "tested at": "0.3 µM", "measurement": "inhibition", "result": "-4%"}
{"SMILES": "CC(=O)Nc1c(C(C)=O)c(=O)n(C)c2nc(-c3ccc(Cl)cc3Cl)c(-c3ccc(Cl)cc3)cc12", "effect on": "cell-free assay", "technique": "competition with immobilised ligand", "tested at": "1 µM", "measurement": "remaining binding", "result": "100%"}
{"SMILES": "Cc1ccc(NC(=O)c2ccc(C)c(C(F)(F)F)c2)cc1C#Cc1nn(C2CCC(O)CC2)c2ncnc(N)c12 (centres unmarked)", "effect on": "cell-free assay", "tested at": "10 µM", "measurement": "remaining signal", "result": "56%"}
{"SMILES": "CNCc1ccccc1-c1csc([C@H](C)Nc2nc(C)nc3cc(OC)c(OC)cc23)c1", "effect on": "cell-free assay", "technique": "competition with immobilised ligand", "tested at": "1 µM", "measurement": "remaining binding", "result": "89%"}
{"SMILES": "Cc1cc(NC(=O)c2cccc3cc(-c4cccc5[nH]nc(N)c45)ccc23)ccc1F", "effect on": "enzyme activity", "mode": "inhibitor", "tested at": "0.1 µM", "measurement": "activity vs control", "result": "113%"}
